N-glyco inh = increase of ERlucT glycosylation luciferase signal, primary screen, N-linked glycosylation inhibitor project, D54 ERlucT cells, luminescence, set 2. D54 ERlucT glycosylation luciferase reporter, 24 h; percent of 100 nM tunicamycin response. reporter increase, % at 12.5 µM. 0.23% of 360,000 active;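 active = mean luciferase reporter signal, scaled so untreated is 0 and the glycosylation-blocking control 100, at or above a set limit in every replicate; inconclusive = mean reaches the limit but not every replicate does; inactive = mean below the limit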;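 note: luciferase carries N-glycosylation sites so blocking glycosylation raises the light; 0% = median of neutral control wells and 100% = median of 100 nM tunicamycin wells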
RAD54 branch = inhibitors of human RAD54 branch migration, primary screen, biochemical, fluorescence, single point; DNA repair and recombination protein RAD54-like (Homo sapiens), Q92698; RAD54 Holliday junction branch migration, FAM/BHQ fluorescence; inhibition, % at 10.4 µM; 0.14% of 360,000 active;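 active = mean normalized replicate activity at least 40 and at least half of replicates scoring 40 or more; inconclusive = only one of the two criteria met; inactive = mean below 40 and under half of replicates reaching 40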;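 note: 0% = median of neutral control wells and 100% = median of positive control wells; inhibitors cause a drop in the FAM fluorescence signal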
MLL AF4-AF9 inh = inhibitors of AF4 peptide binding to AF9, primary screen, biochemical, AlphaScreen, biotin-AF4 peptide, FLAG-AF9, single point | inhibition, % at 10 µM | AID 651704, 2012 | 0.47% of 350,000 active;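 active = every replicate reaching a set inhibition limit, whatever the replicate mean, cut at about 25% in these data; inconclusive = mean inhibition reaches that limit but some replicates miss it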;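 note: 0% = plate neutral control median and 100% = total signal loss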
Target sequence (P42568 whole entry, looked up): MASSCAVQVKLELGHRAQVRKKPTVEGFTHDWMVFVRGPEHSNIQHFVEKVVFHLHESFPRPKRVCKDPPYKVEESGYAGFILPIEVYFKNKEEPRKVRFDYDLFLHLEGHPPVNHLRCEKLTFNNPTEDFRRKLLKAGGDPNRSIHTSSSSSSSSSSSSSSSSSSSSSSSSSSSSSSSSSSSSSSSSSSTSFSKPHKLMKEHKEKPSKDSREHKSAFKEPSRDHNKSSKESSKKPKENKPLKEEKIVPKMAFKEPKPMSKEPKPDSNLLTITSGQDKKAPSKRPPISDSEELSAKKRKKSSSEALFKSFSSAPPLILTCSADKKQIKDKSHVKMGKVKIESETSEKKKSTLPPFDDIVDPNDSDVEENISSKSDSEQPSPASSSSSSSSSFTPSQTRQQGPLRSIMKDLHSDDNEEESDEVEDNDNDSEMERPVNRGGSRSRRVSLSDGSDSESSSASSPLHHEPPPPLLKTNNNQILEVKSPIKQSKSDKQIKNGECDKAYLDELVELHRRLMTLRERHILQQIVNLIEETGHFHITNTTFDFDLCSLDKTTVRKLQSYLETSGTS
FN deposition inh = inhibitors of fibronectin matrix deposition, primary screen, AH1F cells, Alexa488-fibronectin fluorescence, plate reader | AH1F fibroblasts, overnight | 0.086% of 350,000 active | inhibition, % at 12.6 µM;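 active = mean inhibition across replicates of 30% or more, regardless of how many single replicates reach that level; inconclusive = mean under 30% yet at least half of replicates reach 30%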;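 note: positive control wells lacked labelled fibronectin entirely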
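Material: AH1F fibroblast monolayer depositing Alexa488-labelled fibronectin into matrix | Input: 10000 AH1F cells/well | Medium: DMEM plus 2% serum, read in PBS | Reagent: Alexa488-fibronectin, 24 nM final in well | Compound dosing: One dose per compound, pinned | Schedule: 1 h adhesion, overnight exposure | Measured by: Fluorescence at 485 nm excitation, 525 nm emission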
RAD52 anneal inh = RAD52 DNA annealing inhibitors, primary screen, biochemical, FRET, single point, set 2 | 0.46% of 360,000 active | recombinant RAD52 DNA annealing, FRET fluorescence | DNA repair protein RAD52 homolog (Homo sapiens), P43351 | AID 651710, 2012 | inhibition, % at 18.7 µM;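 active = every replicate showing at least 50% inhibition; inconclusive = mean inhibition at least 50% but not in every replicate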
DNA binder FP = DNA-binding compounds via dye displacement, dose response, artefact control for RAD52 inhibitor project, biochemical, fluorescence polarization, cherry-pick | Salmon sperm DNA/acridine orange FP displacement | 8% of 1,000 active | AC50, µM | shares compounds with RAD52 anneal inh;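 active = fitted half-maximal concentration for signal loss at or below twice the highest dose tested, in every separate run, actives reach about 64 µM in these data; inconclusive = runs disagree, or flat partial signal loss, or poor fit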
Active calls of the source: *; i = inactive; ? = inconclusive; nt = not tested or not shown. Compounds with a hit are over-represented: about 0.92% of the library has one in this group of screens.

SMILES | N-glyco inh | RAD54 branch | MLL AF4-AF9 inh | FN deposition inh | RAD52 anneal inh | DNA binder FP
CC(C)CCNC(=O)CCC(=O)NNc1nc2ccccc2c2nc(-c3ccccc3)nn12 | 6 | -5 | nt | -13 | nt | nt
O=C(Nc1ccn(CCCN2CCN(Cc3cccc4ccccc34)CC2)c(=O)n1)OCc1ccccc1 | -3 | nt | 15 | 7 | 52* | i
CSc1nc(NCCCN(C)C)c2c3c(sc2n1)CN(C)CC3 | nt | nt | 4 | 2 | 77* | i
C[C@H](NC(=O)C[C@@H]1C[C@H]2c3cc(NC(=O)C4CCC4)ccc3O[C@H]2[C@H](CO)O1)c1ccccc1 | nt | 3 | 3 | -7 | -2 | nt
Oc1c(CN2CCOCC2)cc(CN2CCOCC2)c(O)c1O | 0 | 1 | -4 | -7 | 61* | i
Cc1ccc2nc(N(CCCN(C)C)C(=O)c3ccco3)sc2c1 | -3 | nt | -1 | 3 | 1 | nt
Cc1ccc(-c2csc(N(CCCN(C)C)C(=O)c3ccco3)n2)cc1 | 3 | nt | 22 | 6 | 64* | i
COc1cccc2sc(N(CCCN(C)C)C(=O)c3sc4ccccc4c3Cl)nc12 | -2 | 33 | 28* | 6 | 58* | i
Nc1ccc(N2CCN(CCCCN3C(=O)C4CCCN4C3=O)CC2)cc1 (centres undefined) | 5 | nt | 49* | 5 | 101* | i
C[C@@H]1CN([C@@H](C)CO)C(=O)c2cc(NS(C)(=O)=O)ccc2O[C@@H]1CN(C)Cc1ccccc1 | nt | -12 | -3 | -5 | 5 | nt
CCC(=O)Nc1ccc2c(c1)OC[C@H](C)N(C(=O)Cc1cccnc1)C[C@H](C)[C@@H](OC)CN(C)C2=O | nt | nt | nt | 9 | nt | nt
COc1ccc2c(c1)CC1c3c(cc4c(c3-2)OCO4)CC[N+]1(C)[O-] (centres undefined) | 15 | 61* | 7 | 3 | 82* | ?
Cc1noc(C)c1S(=O)(=O)Nc1ccc2c(c1)C(=O)N([C@H](C)CO)C[C@H](C)[C@H](CN(C)Cc1ccncc1)O2 | nt | -3 | -3 | nt | 5 | nt
CN(C)CCCN(C(=O)c1ccc2c(c1)CCCC2)c1nc2c(F)cccc2s1 | 6 | 9 | 32* | 6 | 75* | i
C[C@@H]1CCCCO[C@H](CN(C)C(=O)Nc2ccccc2)[C@H](C)CN([C@H](C)CO)C(=O)c2cc(NC(=O)C3CCCCC3)ccc2O1 | nt | nt | nt | -5 | nt | nt
CNC[C@H]1OCCCC[C@H](C)Oc2ccc(NC(=O)NC3CCCCC3)cc2C(=O)N([C@H](C)CO)C[C@@H]1C | nt | -3 | 2 | nt | -110 | nt
O=C(C[C@H]1C[C@H]2c3cc(NC(=O)Nc4ccc(C(F)(F)F)cc4)ccc3O[C@H]2[C@@H](CO)O1)NCc1ccccn1 | nt | 7 | -1 | -81 | -12 | nt
CN(CC(=O)Nc1ccc(S(=O)(=O)N2CCCC2)cc1)CC(=O)Nc1cccc(F)c1 | -4 | -2 | 1 | 4 | 58* | i
COc1ccc(NC(=O)Nc2ccc3c(c2)C(=O)N([C@@H](C)CO)C[C@H](C)[C@@H](CN(C)Cc2ccccc2)OCCCC[C@H](C)O3)cc1 | nt | 1 | 7 | -7 | 32 | nt
O=C(NCC1CC1)[C@@H]1[C@@H](CO)[C@@H]2Cn3c(ccc(-c4cccc(F)c4)c3=O)[C@@H]2N1CC1CC1 | nt | -5 | 1 | nt | -8 | nt
COc1cc2c(cc1OC)-c1cc3ccc(OC)c(OC)c3c[n+]1CC2 | 2 | 60* | 4 | 1 | 80* | i
COc1cccc(C(=O)Nc2ccc3c(c2)OC[C@@H](C)N(C(=O)C2CCCC2)C[C@H](C)[C@@H](OC)CN(C)C3=O)c1 | nt | 16 | -11 | 1 | -11 | nt
Cc1cccc2c1-c1sc(C(=O)NCCCN3CCC(C)CC3)cc1CO2 | -4 | 34 | 9 | -1 | 61* | i
CCN1CCN(C(=O)CCCn2c(C)c3cnn(-c4ccccc4)c(=O)c3c2C)CC1 | -1 | -1 | 3 | 1 | -8 | nt
COc1cccc(C2=Nn3c(nnc3-c3ccccc3O)SC2)c1 | -1 | 11 | nt | -3 | nt | nt
SMILES | N-glyco inh | RAD54 branch | MLL AF4-AF9 inh | FN deposition inh | RAD52 anneal inh | DNA binder FP
COc1ccc(-c2cc3ccccc3oc2=O)cc1NC(=O)c1ccc(Br)o1 | -4 | 8 | nt | nt | nt | nt
O=C(C[C@@H]1CC[C@@H]2[C@H](COC[C@H](O)CN2S(=O)(=O)c2ccc(Cl)cc2)O1)NCCN1CCCCC1 | nt | nt | 1 | -9 | 17 | nt
CN(C)CCCNC(=S)N(CCN(C)C)Cc1cc2cc3c(cc2[nH]c1=O)OCCO3 | -1 | 29 | 4 | 0 | 84* | i
CCN(CC)CCN(C(=O)c1ccc(C(=O)c2ccccc2)cc1)c1nc2c(OC)cccc2s1 | 1 | 12 | 27* | nt | 61* | i
CCN1CCN(c2cc(C)c3cc(NC(=S)N4CCCC4)ccc3n2)CC1 | -3 | nt | 1 | 3 | 25 | nt
Cc1nc2cc(N)ccc2n1C1CCCCC1 | 1 | nt | 20 | -7 | 91* | i
C[C@@H](c1ccccc1)N1C[C@H](COCc2ccccc2)Oc2cc(N3CC[C@H](N(C)C)C3)ccc2S1(=O)=O | nt | nt | 26* | 2 | 52* | i
COc1cccc(-c2ccc3c(c2)[C@H]2[C@H](CCN2C(=O)c2cccc(F)c2)[C@@H](CO)N3)c1 | nt | 0 | 16 | -19 | 9 | nt
O=C(C[C@@H]1C=C[C@@H](NC(=O)Nc2ccc(C(F)(F)F)cc2)[C@H](CO)O1)NCCN1CCCC1 | nt | -9 | 5 | -7 | 0 | nt
Cc1ccc(S(=O)(=O)NC[C@@H]2CC[C@H]3[C@H](CN3Cc3ccccc3C(=O)O)O2)cc1 | nt | nt | -10 | nt | 8 | nt
CN(C)c1nc(N)c(C(=O)N=C(N)N)nc1Cl | 1 | 41 | 3 | 8 | 88* | i
Cc1c2cnn(-c3ccccc3)c(=O)c2c(C)n1CCCC(=O)NCCN1CCN(C)CC1 | 0 | nt | ? | 6 | 58* | i
CC(=O)C1CCC2C3CC=C4CC(SC(=N)N)CCC4(C)C3CCC12C (centres undefined) | 4 | nt | 11 | -2 | 51* | i
COc1ccc2c(c1OC)C[N+]1([O-])CCc3cc4c(cc3C1C2)OCO4 (centres undefined) | 1 | 5 | -2 | -9 | -31 | nt
CCCCCCCCCCCCCCCC[N+](C)(C)CCl | -7 | nt | 2 | -7 | 88* | 31µM*
OC(CN1CCCCC1)Cn1c2ccccc2c2cc(Br)ccc21 (centres undefined) | 1 | 45 | 11 | 1 | 58* | i
O=C(Nc1cc(F)ccc1F)N1CC(=O)N2[C@@H](CO)[C@H](c3ccc(/C=C/c4ccccc4)cc3)[C@@H]2C1 | nt | nt | 9 | 6 | -33 | nt
O=C(C[C@H]1C=C[C@H](NC(=O)c2ccccn2)[C@H](CO)O1)NCc1cc(F)cc(F)c1 | nt | -1 | 0 | nt | -17 | nt
OCCN1CCN(CC/C=C2/c3ccccc3CSc3ccccc32)CC1 | -2 | -6 | 12 | -11 | 18 | nt
Oc1ccc(C[C@H]2CNC(=S)N2CC2CCCN2C[C@H](Cc2ccc(O)cc2)N2C[C@H](Cc3ccc(O)cc3)N(CC3CCCCC3)C2=S)cc1 (some centres undefined) | -3 | -6 | 1 | nt | 55* | i

From PubChem
